Screening results deposited in PubChem by several laboratories.
Yeast growth inh: chemicals that inhibit yeast BB579 growth in restrictive medium (lifespan-shortening candidates) | 0.51% of 140,000 active | inhibition, % at 10 µM | S. cerevisiae BB579 growth, OD615, 48 h;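 active means inhibition above a set limit, 3 SD over the mean compound inhibition, cut at about 44% in these data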
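System: DeaD yeast strain BB579; buffer or medium: CSMM-D dextrose restrictive medium; technique: OD at 615 nm; schedule: 4 h cell preincubation, 48 h compound exposure, 30 °C humidified; doses: single 10 µM dose; controls: amphotericin B 10 µg/mL, positive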
RAM network inh: yeast RAM network inhibition; 1.8% of 190,000 active; S. cerevisiae dse1pr::URA3 reporter, 5-FOA growth OD615, 2 d; analog-sensitive cbk1-as2 kinase mutant strain; inhibition, % at 50 µM; AID 868;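 active means inhibition above a set limit, 3 SD over mean compound inhibition, cut at about 8.4% in these data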;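 further: inhibition rescues growth on 5-FOA so higher OD means more RAM inhibition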
Cl transport mod: modulators of human KCC2 chloride dependent transport | Q9H2X9 | B-score of Tl+ flux slope (higher = more flux/activation; lower = inhibition) at 10 µM | AID 1456 | KCC2 cells, thallium flux FluoZin-2 fluorescence | 2.2% of 190,000 active;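 active means thallium flux slope and its plate-corrected score both differing from the plate sample mean at a set confidence after two filtering rounds, in either direction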;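 further: slope of fluorescence scaled to starting intensity during 10 to 20 s after thallium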
WT yeast gro inh: growth inhibition of WT yeast, mitochondrial fusion screen | mitochondrial fusion phenotypic screen, WT strain | inhibition, % at 10 µM | 2.1% of 190,000 active; in the data active means inhibition above about 58%; tested in S. cerevisiae
Yeast life ext: yeast lifespan extension; S. cerevisiae growth with nicotinamide, OD615; deaD strain in restrictive glucose medium; 0.68% of 130,000 active; inhibition of the nicotinamide effect, % at 10 µM;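 active means inhibition above a set limit, placed 3 SD over the median of all compounds, cut at about 26% in these data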
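Test system: DeaD-strain S. cerevisiae / Buffer or medium: restrictive glucose medium / Also added: nicotinamide 1.5 mM / Doses: one concentration, 10 µM, DMSO 0.25% / Schedule: 48 h at 30 °C / Signal: OD615 measurement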
Numbers stand for hits; i = inactive; nt = no result given. Most compounds without a hit are left out; they make up all but 5.5% or so of the library.

SMILES | Yeast growth inh | RAM network inh | Cl transport mod | WT yeast gro inh | Yeast life ext
Cc1cccc(NC(=S)NCc2ccc(F)cc2)c1 | i | i | i | i | i
O=C(/C=C/c1ccc(S(=O)(=O)N2CCOCC2)cc1)NC(=S)Nc1ccc(Cl)cc1Cl | nt | i | i | i | nt
CC(=O)NC(c1cccs1)c1cc([N+](=O)[O-])c2cccnc2c1O (configuration not stated) | 80 | i | i | i | i
CC(C)CCn1c(Sc2nc3ccccc3o2)nc2c1c(=O)[nH]c(=O)n2C | i | i | i | i | i
O=C(NNC1=C(C(=O)C(F)(F)F)CCC1)c1ccccc1O | i | i | i | i | i
O=C(CC12CC3CC(CC(C3)C1)C2)NC(=S)NCc1ccccc1 | i | 9.4 | i | i | i
Cc1cccc(OCCN2CSC(=S)N(C)C2)c1 | 67 | i | i | i | i
O=S(=O)(c1ccccc1)c1ncc(C(F)(F)F)cc1Cl | nt | 9.8 | i | i | nt
Cc1cc(N2CCCCC2)n2ncc(-c3ccc(Cl)cc3)c2n1 | i | i | i | 58 | i
CC(C(=O)NC1CCCC1)N1CCN(Cc2ccccc2)CC1 (configuration not stated) | nt | i | i | i | nt
CCCC1=NN(c2ccc([N+](=O)[O-])cc2)C(=O)/C1=C/N(C)C | i | i | i | i | i
COC(=O)/C(=C/c1cn(C(C)=O)c2ccccc12)[N+](=O)[O-] | nt | nt | i | nt | nt
CCCCNC(=S)NCc1ccc2[nH]c3c(c2c1)CCCC3 | nt | i | i | 69 | nt
Cc1ccc(NC(=O)COC(=O)CCC(=O)c2ccc(Cl)cc2)cc1S(=O)(=O)N(C)C | i | 11 | i | i | i
CC(C)CNC(=S)NC(=O)c1ccc(Cl)cc1Cl | i | i | 39 | i | i
COc1ccc(NC(=O)CSc2nc3sc(C)c(C)c3c(=O)n2Cc2ccco2)cc1 | i | i | i | i | i
Cc1cccc(NC2=C(NC(=O)c3ccccc3)C(=O)c3ccccc3C2=O)c1 | i | i | i | i | i
COC(=O)c1c(NS(=O)(=O)Cc2ccccc2)sc2c1CCCC2 | i | i | 45 | i | i
O=C(C[n+]1ccc(C(=O)NCc2ccccc2)cc1)c1ccc(OC(F)F)cc1 | nt | i | i | i | nt
Cc1ccc(Cn2c(C(=O)NCCCN3CCOCC3)cc3sccc32)cc1 | i | i | i | i | i
NC(=O)CC(NC(=O)c1cccc(Br)c1)c1ccc(NCCN2CCOCC2)c([N+](=O)[O-])c1 (configuration not stated) | nt | nt | i | nt | nt
COC(=O)/C(=C/c1c[nH]c2ccccc12)NC(C)=O | i | i | i | i | i
O=C1c2cccc3c([N+](=O)[O-])ccc(c23)C(=O)N1c1ccc(Cl)cn1 | i | i | nt | i | 33
COc1cc2c(cc1NC(=O)CSc1ccc(C)cc1)oc1ccccc12 | i | i | nt | i | i
COCCn1c(-c2ccc(Br)cc2)nc2oc3cc(OC)ccc3c(=O)c2c1=O | nt | nt | i | nt | nt
SMILES | Yeast growth inh | RAM network inh | Cl transport mod | WT yeast gro inh | Yeast life ext
O=C(O)c1ccc2c(c1)C(=O)N(c1cccc(C(=O)/C=C/c3ccccc3)c1)C2=O | nt | i | i | i | nt
c1nnc(NC2=NCCCCC2)s1 | i | i | nt | i | i
Cc1nc2cc(NC(=O)Nc3cccc4ccccc34)ccc2n1C | nt | i | i | i | nt
CSc1ccccc1NC(=O)CO/N=C(\C)c1cc2ccccc2o1 | i | 9.2 | i | i | i
O=C(Cc1ccccc1[N+](=O)[O-])NCCSCc1c(F)cccc1Cl | i | i | i | i | i
COc1ccccc1CNc1nc(S(=O)(=O)c2ccccc2)c(Cl)s1 | i | 9.8 | i | i | i
CC(=O)Nc1ccc(NC(=S)NC(=O)c2ccc([N+](=O)[O-])cc2)cc1 | i | i | i | i | i
COCCN(Cc1ccco1)C(=O)Cn1ncc2c(=O)oc3ccccc3c21 | nt | nt | i | nt | nt
CSCCC(NS(=O)(=O)c1ccc(Cl)cc1)C(=O)OCC(=O)c1c(C)[nH]c2ccccc12 (configuration not stated) | i | 10 | i | i | i
O=C1c2cccnc2C(=O)N1Cc1ccc(Cl)cc1 | i | i | nt | i | i
CC1=C/C(=N\Nc2ccccc2[N+](=O)[O-])CC(C)(C)C1 | i | i | i | 64 | i
N#Cc1c(NC(=O)CSc2nnc(-c3ccncc3)n2CC2CCCO2)sc2c1CCCC2 (configuration not stated) | i | i | i | i | i
CCCNC(=O)c1ccc(Cl)cc1Cl | nt | nt | i | nt | nt
CCOc1ccc(C(c2c(NC(=O)c3ccccc3)sc(C)c2C)N2CCN(CCO)CC2)cc1 (configuration not stated) | i | i | i | 68 | i
COc1ccccc1CNC(=O)c1csc(Cc2ccc(Cl)cc2)n1 | i | 8.7 | nt | i | i
CCC1=[N+](C)c2cccc3cccc(c23)N1C | nt | i | i | 59 | nt
COCCn1c(Cc2ccccc2)nnc1SCc1ccc([N+](=O)[O-])cc1 | i | i | i | i | i
O=C(O)c1cc2nc(-c3ccccc3)cc(C(F)(F)F)n2n1 | i | i | nt | i | 57
CCOC(=O)c1c(C)[nH]c(C2=NNC(=Nc3cccc(Cl)c3)SC2)c1C | i | i | i | 63 | i
Cc1cc(C)c2nc(-c3ccccn3)cc(C(=O)NCCc3ccc(S(N)(=O)=O)cc3)c2c1 | nt | 10.4 | i | i | nt
N#C/C(=C\c1ccc([N+](=O)[O-])o1)c1nc2ccccc2[nH]1 | 67 | i | i | i | i
CC(NC(=O)C(=O)NN=C1CCCC1)c1ccccc1 (configuration not stated) | nt | i | i | i | nt
Cc1ccc(N=Nc2c(N)[nH]n3c(=O)cc(-c4ccccc4)nc23)cc1 | i | 8.7 | i | 60 | i
CN(C)/C=C/C(=O)c1ccc(N2CCN(c3ncc(C(F)(F)F)cc3Cl)CC2)cc1 | i | i | i | i | i
OCCNCc1cc(Br)ccc1OCc1ccc(Cl)cc1Cl | i | i | i | 58 | nt
SMILES | Yeast growth inh | RAM network inh | Cl transport mod | WT yeast gro inh | Yeast life ext
Cc1ccc(Cn2nnc3c(=O)n(CC(=O)c4ccccc4)cnc32)cc1 | i | i | i | i | i
COc1cc(/C=N/NC(=O)Cn2ccc(C(F)(F)F)n2)cc(OC)c1OC | nt | i | i | i | nt
O=c1cc(O)c2c(=O)n(C3CCCCC3)c3ccccc3c2o1 | i | i | nt | i | 30.9
OCCCNc1nc(-c2ccccc2)nc2c1oc1ccccc12 | nt | nt | i | nt | nt
COc1cccc(N=Nc2c(N)[nH]n3c(=O)cc(-c4ccccc4)nc23)c1 | i | i | i | i | i
O=C(c1ccccc1)n1ccc(-c2cnc(-c3ccccc3)s2)n1 | i | i | nt | i | i
NNC(=O)c1cnn(-c2ccccc2)c1-n1cccc1 | nt | i | i | i | nt
CCOC(=O)CCCCC(=O)c1[nH]c(=O)[nH]c1CSc1nnc2c3ccccc3n(C(C)C)c2n1 | i | i | i | i | i
CC(=O)OC1CC(c2cc(C(C)(C)C)c(O)c(C(C)(C)C)c2)=NO1 (configuration not stated) | nt | nt | i | nt | nt
COc1ccc(C(C)(C)C)cc1NC(=O)Nc1ccc2c(c1)OCO2 | i | i | i | 68 | i
O=C(c1ccccc1)c1nn(-c2ccccc2)c(=O)cc1C(F)(F)F | i | i | nt | i | i
